# Data published in paper PMC7094870 (ACS chemical biology, 2020).
# Experiments:
# [1] = system: CrpE P450; assay: CrpE in vitro epoxidation conversion assay; assay type: biochemical, Nostoc sp. ATCC 53789
# [2] = system: CrpE P450 (histidine tagged); assay: CrpE P450 substrate binding titration; design: species or system Nostoc sp. ATCC 53789; details: type I (substrate-like) or type II (inhibitor-like) shift
# [3] = target: (UniProt A4D937); assay: CrpE P450 substrate binding titration; design: species or system Nostoc sp. ATCC 53789
# [4] = system: CrpTE (cryptophycin thioesterase); assay: Analytical substrate conversion assay of CrpTE; assay type: biochemical
# Method in brief: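 Analytical-scale reactions of CrpTE with NAc-activated seco substrates carrying varied unit A aryl or heterocyclic groups (including methyl pyrazoles), with the benzyl substrate run as a control. Chromatographic peaks were assigned to unreacted starting material, hydrolysis product and cyclized macrolactone. Where starting material and hydrolysis peaks co-eluted, values were estimated from extrapolated peaks.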
# (UniProt A4D937), sequence (A4D937 1-450): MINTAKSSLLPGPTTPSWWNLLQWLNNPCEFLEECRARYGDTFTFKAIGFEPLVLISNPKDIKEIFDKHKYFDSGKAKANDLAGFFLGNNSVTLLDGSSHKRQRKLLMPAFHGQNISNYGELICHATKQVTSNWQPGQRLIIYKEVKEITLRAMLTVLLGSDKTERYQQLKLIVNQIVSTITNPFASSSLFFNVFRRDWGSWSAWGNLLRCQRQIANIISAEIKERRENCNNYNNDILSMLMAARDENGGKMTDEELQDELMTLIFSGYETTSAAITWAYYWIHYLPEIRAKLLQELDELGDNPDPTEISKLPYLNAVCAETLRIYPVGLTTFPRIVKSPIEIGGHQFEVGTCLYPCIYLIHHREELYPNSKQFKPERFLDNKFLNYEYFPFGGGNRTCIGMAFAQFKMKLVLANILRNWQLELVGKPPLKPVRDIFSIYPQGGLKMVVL
smiles,measurement,setting,value
"COc1ccc(C[C@H]2NC(=O)/C=C/C[C@@H]([C@H](C)/C=C/c3ccccc3)OC(=O)[C@H](CC(C)C)OC(=O)[C@H](C)CNC2=O)cc1Cl [16a, cryptophycin 3]",conversion (CrpE epoxidation),[1]; RhFRED redox system,no conversion
same,percent conversion (CrpE epoxidation),[1]; spinach ferredoxin and ferredoxin reductase redox system,38%
same,spectral shift on binding to CrpE,[2],type I shift
same,Kd,[3],530 ± 150 nM
same,total turnover number (TTN),[4]; TTN = moles of product / moles of TE,110
same,percent conversion (CrpTE cyclization),"[4]; analytical scale, wild type CrpTE, NAc-activated seco substrate",73%
